Measured values reported in ChEMBL document CHEMBL2169869, “Assay and inhibition of diacylglycerol lipase activity” (Bioorg Med Chem Lett, 2012).
Activity calls are given as the source filed them. The calls are words filed in the database; no cut-off is given here.

Assays:
[1] = target: T1, Diacylglycerol lipase-alpha (Mus musculus) (UniProt Q6WQJ1); experiment: Inhibition of mouse DAGLalpha expressed in HEK293T cell membrane using [14C]SAG substrate at 10 nM by scintillation counting based radio-TLC assay; type: cell membranes; conditions: HEK-293T
T1 sequence (whole entry): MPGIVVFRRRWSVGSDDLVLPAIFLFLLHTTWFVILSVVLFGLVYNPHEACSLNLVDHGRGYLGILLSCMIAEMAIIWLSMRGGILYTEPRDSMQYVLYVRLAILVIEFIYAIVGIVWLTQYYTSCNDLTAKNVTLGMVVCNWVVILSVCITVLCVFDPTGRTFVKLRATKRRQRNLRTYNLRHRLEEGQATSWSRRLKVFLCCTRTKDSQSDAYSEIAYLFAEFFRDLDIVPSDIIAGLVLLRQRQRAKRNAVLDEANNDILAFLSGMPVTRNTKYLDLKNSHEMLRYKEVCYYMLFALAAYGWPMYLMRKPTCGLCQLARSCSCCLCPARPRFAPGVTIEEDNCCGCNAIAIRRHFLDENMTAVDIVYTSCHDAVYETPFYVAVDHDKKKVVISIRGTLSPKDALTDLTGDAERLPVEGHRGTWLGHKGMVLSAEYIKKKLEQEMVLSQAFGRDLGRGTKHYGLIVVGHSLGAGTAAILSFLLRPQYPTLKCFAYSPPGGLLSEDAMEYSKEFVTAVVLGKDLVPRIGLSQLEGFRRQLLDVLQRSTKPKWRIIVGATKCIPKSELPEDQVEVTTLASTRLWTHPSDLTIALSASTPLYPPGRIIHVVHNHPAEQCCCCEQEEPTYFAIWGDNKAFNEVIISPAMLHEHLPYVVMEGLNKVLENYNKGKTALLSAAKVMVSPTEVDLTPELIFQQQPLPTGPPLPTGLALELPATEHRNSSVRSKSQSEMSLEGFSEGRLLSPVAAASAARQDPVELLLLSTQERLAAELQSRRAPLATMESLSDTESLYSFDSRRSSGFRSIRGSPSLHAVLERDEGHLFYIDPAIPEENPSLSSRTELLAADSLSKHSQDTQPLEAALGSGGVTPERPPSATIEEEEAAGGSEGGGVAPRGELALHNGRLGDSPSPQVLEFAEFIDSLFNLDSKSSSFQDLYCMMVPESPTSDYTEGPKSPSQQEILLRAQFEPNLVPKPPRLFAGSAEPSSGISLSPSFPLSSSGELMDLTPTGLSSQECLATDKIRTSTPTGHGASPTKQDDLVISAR

Bacteria = experiment: Inhibition of bacterial lipoprotein lipase at 10 uM by FRET assay
[2] = target: T2, Diacylglycerol lipase-alpha (Homo sapiens) (UniProt Q9Y4D2); experiment: Inhibition of human DAGLalpha expressed in HEK293T cell membrane using [14C]SAG substrate at 10 uM in detergent free solution by […]; type: cell-based; conditions: HEK-293T
T2 sequence (whole entry): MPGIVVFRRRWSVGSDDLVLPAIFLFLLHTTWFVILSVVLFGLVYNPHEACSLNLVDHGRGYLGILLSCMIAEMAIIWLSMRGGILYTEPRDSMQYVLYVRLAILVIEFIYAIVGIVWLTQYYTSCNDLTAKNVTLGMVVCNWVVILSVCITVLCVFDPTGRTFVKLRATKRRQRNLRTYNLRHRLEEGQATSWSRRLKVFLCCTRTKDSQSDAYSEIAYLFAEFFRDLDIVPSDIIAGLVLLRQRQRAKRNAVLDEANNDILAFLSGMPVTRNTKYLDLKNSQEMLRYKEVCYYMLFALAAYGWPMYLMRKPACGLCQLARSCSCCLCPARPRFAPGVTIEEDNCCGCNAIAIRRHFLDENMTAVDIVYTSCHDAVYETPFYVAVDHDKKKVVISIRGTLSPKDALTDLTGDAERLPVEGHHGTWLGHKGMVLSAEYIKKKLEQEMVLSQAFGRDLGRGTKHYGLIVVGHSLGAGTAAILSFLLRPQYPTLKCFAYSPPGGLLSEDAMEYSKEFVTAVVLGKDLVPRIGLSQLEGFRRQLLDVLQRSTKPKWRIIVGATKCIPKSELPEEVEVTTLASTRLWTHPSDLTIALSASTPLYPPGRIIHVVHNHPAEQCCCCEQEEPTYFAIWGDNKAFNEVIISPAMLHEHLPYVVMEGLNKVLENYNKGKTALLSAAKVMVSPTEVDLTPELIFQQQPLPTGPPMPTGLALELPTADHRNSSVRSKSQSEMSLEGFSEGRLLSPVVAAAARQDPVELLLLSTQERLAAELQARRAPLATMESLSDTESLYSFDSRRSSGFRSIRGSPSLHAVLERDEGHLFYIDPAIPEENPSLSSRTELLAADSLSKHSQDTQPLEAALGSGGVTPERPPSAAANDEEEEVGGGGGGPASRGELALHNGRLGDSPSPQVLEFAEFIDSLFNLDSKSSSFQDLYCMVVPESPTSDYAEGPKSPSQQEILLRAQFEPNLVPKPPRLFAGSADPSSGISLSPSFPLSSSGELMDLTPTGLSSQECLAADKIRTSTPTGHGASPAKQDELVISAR

Sus scrofa = species: Sus scrofa; experiment: Inhibition of porcine pancreatic lipase type 2 at 10 uM by FRET assay
[3] = target: T1, Diacylglycerol lipase-alpha (Mus musculus); experiment: Inhibition of mouse DAGLalpha expressed in HEK293T cell membrane using [14C]SAG substrate at 10000 nM by scintillation counting based radio-TLC assay; type: cell membranes; conditions: HEK-293T
[4] = target: T1, Diacylglycerol lipase-alpha (Mus musculus); experiment: Inhibition of mouse DAGLalpha expressed in HEK293T cell membrane using [14C]SAG substrate at 100 nM by scintillation counting based radio-TLC assay; type: cell membranes; conditions: HEK-293T
Summary of the method: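 mDAGLα radio-TLC using 8.8 μg membrane protein in 50 mM Tris pH 7.4 with 10 mM CaCl2. Inhibitor tested at 10 nM–10 μM, preincubated 15 min at 37 °C. [14C]SAG 20 μM final for 20 min at 37 °C. CHCl3/MeOH quench, silica TLC, phosphorimaging. Activity = labelled 2-AG+AA over total label. n=1–2.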

[5] = target: T3, Monoglyceride lipase (Homo sapiens) (UniProt Q99685); experiment: Inhibition of human N-terminal histidine tagged full length MAGL expressed in Escherichia coli at 10 uM by coumarin ester substrate fluorescence assay
T3 sequence (whole entry): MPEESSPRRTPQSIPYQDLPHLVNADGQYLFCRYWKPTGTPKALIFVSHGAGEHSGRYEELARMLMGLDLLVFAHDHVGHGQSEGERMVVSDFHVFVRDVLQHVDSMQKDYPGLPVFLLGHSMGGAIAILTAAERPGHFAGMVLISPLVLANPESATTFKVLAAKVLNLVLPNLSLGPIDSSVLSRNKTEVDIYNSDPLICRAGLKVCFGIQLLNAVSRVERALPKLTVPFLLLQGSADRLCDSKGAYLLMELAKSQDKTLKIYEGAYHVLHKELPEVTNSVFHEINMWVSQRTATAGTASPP

Structure (SMILES): CCCCCCCCCCC[C@@H](C[C@@H]1OC(=O)[C@H]1CCCCCC)OC(=O)[C@@H](NC=O)[C@@H](C)CC
- inhibition [1]: 69%
- inhibition (Bacteria): 84%
- inhibition [2]: 92%
- inhibition (Sus scrofa): 99%
- inhibition [3]: 96%
- inhibition [4]: 80%
- inhibition [5]: 16%

Structure (SMILES): CCCCCCCCCCC[C@@H](C[C@@H]1OC(=O)[C@H]1CCCCCC)OC(=O)[C@H](CC)NC=O
- inhibition [1]: 50%
- inhibition (Bacteria): 80%
- inhibition [2]: 93%
- inhibition (Sus scrofa): 97%
- inhibition [3]: 100%
- inhibition [4]: 68%
- inhibition [5]: 45%

Structure (SMILES): CCCCCCCCCCC[C@@H](C[C@@H]1OC(=O)[C@H]1CCCCCC)OC(=O)[C@H](CC(C)C)NC=O [ORLISTAT]
- inhibition [1]: 55%
- inhibition (Sus scrofa): 98%
- inhibition [4]: 72%
- inhibition [5]: 47%

Structure (SMILES): CCCCCCCCCCC[C@@H](C[C@@H]1OC(=O)[C@H]1CCCCCC)OC(=O)[C@H](NC=O)[C@H](C)CC
- inhibition [1]: 33%
- inhibition (Bacteria): 86%
- inhibition [2]: 90%
- inhibition (Sus scrofa): 99%
- inhibition [3]: 85%
- inhibition [4]: 29%
- inhibition [5]: 39%

Structure (SMILES): CCCCCCCCCCC[C@@H](C[C@@H]1OC(=O)[C@H]1CCCCCC)OC(=O)[C@H](NC=O)[C@@H](C)CC
- inhibition [1]: 19%
- inhibition (Bacteria): 68%
- inhibition [2]: 90%
- inhibition (Sus scrofa): 95%
- inhibition [3]: 90%
- inhibition [4]: 51%
- inhibition [5]: 42%

Structure (SMILES): O=C(Oc1ccc([N+](=O)[O-])cc1)N1CCC(C(O)(c2ccc3c(c2)OCO3)c2ccc3c(c2)OCO3)CC1
- inhibition [1]: inactive
- inhibition (Bacteria): 36%
- inhibition [2]: 59%
- inhibition (Sus scrofa): 36%
- inhibition [3]: 3%
- inhibition [5]: 100%

Structure (SMILES): CCCCCCCCCCC[C@@H](C[C@@H]1OC(=O)[C@H]1CCCCCC)OC(=O)[C@@H](NC=O)[C@H](C)CC
- inhibition [1]: 60%
- inhibition (Bacteria): 61%
- inhibition [2]: 92%
- inhibition (Sus scrofa): 98%
- inhibition [3]: 100%
- inhibition [4]: 61%
- inhibition [5]: 1%
